Columns and labels:
Type in all cases: functional
OVCAR-5 = test: Growth inhibition of human OVCAR5 cells after 48 hrs by sulforhodamine B assay; details: OVCAR-5, 48 h
Summary of the method: (§1)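 NCI 60-cell-line panel. Cells are grown in RPMI1640 with 5% fetal calf serum and 2 mM L-glutamine, seeded at a density set by growth characteristics, and preincubated 24 h. Compound is tested at a minimum of five concentrations at 10-fold dilution, with 48 h continuous exposure. Viability is read by sulforhodamine B protein assay. GI50, TGI and LC50 come from dose-response curves.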

[1] = Growth inhibition of human […] cells after 48 hrs by sulforhodamine B assay; summary of the method: as §1
SK-MEL-28 = test: Growth inhibition of human SK-MEL-28 cells after 48 hrs by sulforhodamine B assay; details: SK-MEL-28, 48 h; summary of the method: as §1
786-0 = test: Growth inhibition of human 786-0 cells after 48 hrs by sulforhodamine B assay; details: 786-0, 48 h; summary of the method: as §1
NCI-H460 = test: Growth inhibition of human NCI-H460 cells after 48 hrs by sulforhodamine B assay; details: NCI-H460, 48 h; summary of the method: as §1
IGROV-1 = test: Growth inhibition of human IGROV1 cells after 48 hrs by sulforhodamine B assay; details: IGROV-1, 48 h; summary of the method: as §1
SN12C = test: Growth inhibition of human SN12C cells after 48 hrs by sulforhodamine B assay; summary of the method: as §1
HOP-92 = test: Growth inhibition of human HOP92 cells after 48 hrs by sulforhodamine B assay; details: HOP-92, 48 h; summary of the method: as §1
SW-620 = test: Growth inhibition of human SW620 cells after 48 hrs by sulforhodamine B assay; details: SW-620, 48 h
Summary of the method: (§2)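 NCI 60-cell-line panel (nine cancer types), with cells grown in RPMI1640 plus 5% fetal calf serum and 2 mM L-glutamine. Cells are seeded at a density that depends on the line and preincubated 24 h. Compounds are then applied at a minimum of five 10-fold dilutions over a 5-log range with 48 h continuous exposure. Viability is read by SRB protein assay, and GI50 is derived from dose-response curves in units of 10^-5 M.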

CCRF-CEM = test: Growth inhibition of human CCRF-CEM cells after 48 hrs by sulforhodamine B assay; summary of the method: as §1
OVCAR-3 = test: Growth inhibition of human OVCAR-3 cells after 48 hrs by sulforhodamine B assay; details: OVCAR-3, 48 h; summary of the method: as §1
HL-60(TB) = test: Growth inhibition of human HL-60(TB) cells after 48 hrs by sulforhodamine B assay; details: HL-60, 48 h
Summary of the method: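 NCI 60-cell-line panel. Cells were grown in RPMI1640 with 5% fetal calf serum and 2 mM L-glutamine, seeded at a density suited to each line, and preincubated 24 h. Compounds were tested at a minimum of five concentrations at 10-fold dilutions over a 5-log range, with 48 h continuous exposure. Growth was read by sulforhodamine B protein staining, and GI50 was taken from dose-response curves.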

NCI-H322M = test: Growth inhibition of human NCI-H322M cells after 48 hrs by sulforhodamine B assay; summary of the method: as §1
SF-295 = test: Growth inhibition of human SF295 cells after 48 hrs by sulforhodamine B assay; details: SF-295, 48 h; summary of the method: as §1
ACHN = test: Growth inhibition of human ACHN cells after 48 hrs by sulforhodamine B assay; summary of the method: as §1
SK-OV-3 = test: Growth inhibition of human SKOV3 cells after 48 hrs by sulforhodamine B assay; details: SK-OV-3, 48 h; summary of the method: as §1
SF-268 = test: Antiproliferative activity against human SF268 cells assessed as cell growth at 100 uM after 48 hrs by alamar blue assay; details: SF-268, 48 h, read-out: Activity
Summary of the method: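 NCI three-cell-line primary screen. Cells are seeded and preincubated in microtiter plates. Compound is added at a single 10^-4 M concentration and cultures are incubated 48 h. The end-point is read with alamar blue. Results are given as percent growth relative to untreated control cells.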

HCT-15 = test: Growth inhibition of human HCT15 cells after 48 hrs by sulforhodamine B assay; details: HCT-15, 48 h; summary of the method: as §1
CAKI-1 = test: Growth inhibition of human Caki1 cells after 48 hrs by sulforhodamine B assay; details: CAKI-1, 48 h; summary of the method: as §1
NCI-H226 = test: Growth inhibition of human NCI-H226 cells after 48 hrs by sulforhodamine B assay; details: NCI-H226, 48 h; summary of the method: as §1
COLO 205 = test: Growth inhibition of human COLO205 cells after 48 hrs by sulforhodamine B assay; details: COLO 205, 48 h; summary of the method: as §1
NCI-H522 = test: Growth inhibition of human NCI-H522 cells after 48 hrs by sulforhodamine B assay; details: NCI-H522, 48 h; summary of the method: as §1
MDA-MB-435 = test: Growth inhibition of human MDA-MB-435 cells after 48 hrs by sulforhodamine B assay; details: MDA-MB-435, 48 h; summary of the method: as §1
T47D = test: Growth inhibition of human T47D cells after 48 hrs by sulforhodamine B assay; summary of the method: as §2
UACC-257 = test: Growth inhibition of human UACC257 cells after 48 hrs by sulforhodamine B assay; details: UACC-257, 48 h; summary of the method: as §2
SF-539 = test: Growth inhibition of human SF539 cells after 48 hrs by sulforhodamine B assay; details: SF-539, 48 h; summary of the method: as §1
SNB-75 = test: Growth inhibition of human SNB75 cells after 48 hrs by sulforhodamine B assay; details: SNB-75, 48 h; summary of the method: as §2
OVCAR-4 = test: Growth inhibition of human OVCAR4 cells after 48 hrs by sulforhodamine B assay; details: OVCAR-4, 48 h; summary of the method: as §1
RXF 393 = test: Growth inhibition of human RXF393 cells after 48 hrs by sulforhodamine B assay; details: RXF 393, 48 h; summary of the method: as §1
[2] = read-out: LC50 (the source's name)

SMILES: COc1ccc(/C=N/c2nc3[nH]nc(C)n3c(=O)c2S(=O)(=O)NN2C(=O)C(CN3CCN(C)CC3)SC2c2cccs2)cc1 (configuration not stated)
- GI50 (OVCAR-5): 8.31 µM
- LC50 (concentration causing 50% net cell kill) (OVCAR-5): > 100 µM
- TGI (OVCAR-5): > 100 µM
- GI50 [1]: 2.56 µM
- TGI [1]: 8.21 µM
- CC50 [1, 2]: > 100 µM
- GI50 (SK-MEL-28): 16.4 µM
- TGI (SK-MEL-28): > 100 µM
- GI50 (786-0): 3.93 µM
- TGI (786-0): > 100 µM
- CC50 (786-0; [2]): > 100 µM
- GI50 (NCI-H460): 8.2 µM
- TGI (NCI-H460): > 100 µM
- GI50 (IGROV-1): 0.78 µM
- LC50 (IGROV-1): > 100 µM
- TGI (IGROV-1): 97.3 µM
- GI50 (SN12C): 4.68 µM
- LC50 (SN12C): > 100 µM
- TGI (SN12C): > 100 µM
- GI50 (HOP-92): 9.41 µM
- LC50 (HOP-92): > 100 µM
- TGI (HOP-92): > 100 µM
- GI50 (SW-620): 1.38 µM
- GI50 (CCRF-CEM): 3.52 µM
- TGI (CCRF-CEM): 16.1 µM
- GI50 (OVCAR-3): 0.88 µM
- LC50 (concentration killing 50% of cells) (OVCAR-3): > 100 µM
- TGI (OVCAR-3): > 100 µM
- GI50 (HL-60(TB)): 3.41 µM
- LC50 (HL-60(TB)): 31.3 µM
- TGI (HL-60(TB)): 7.04 µM
- GI50 (NCI-H322M): 8.18 µM
- TGI (NCI-H322M): > 100 µM
- GI50 (SF-295): 1.02 µM
- LC50 (concentration killing 50% of cells) (SF-295): > 100 µM
- TGI (SF-295): > 100 µM
- GI50 (ACHN): 3.18 µM
- TGI (ACHN): > 100 µM
- CC50 (ACHN; [2]): > 100 µM
- GI50 (SK-OV-3): 5.12 µM
- TGI (SK-OV-3): > 100 µM
- growth at 100 µM (SF-268): 58%
- GI50 (HCT-15): 0.65 µM
- TGI (HCT-15): > 100 µM
- GI50 (CAKI-1): 1.29 µM
- LC50 (50% lethal concentration) (CAKI-1): > 100 µM
- TGI (CAKI-1): > 100 µM
- GI50 (NCI-H226): 11.8 µM
- LC50 (concentration killing 50% of cells) (NCI-H226): > 100 µM
- TGI (NCI-H226): > 100 µM
- GI50 (COLO 205): 5.29 µM
- TGI (COLO 205): 21 µM
- GI50 (NCI-H522): 2.63 µM
- TGI (NCI-H522): 13.3 µM
- GI50 (MDA-MB-435): 0.32 µM
- TGI (MDA-MB-435): 5.2 µM
- GI50 (T47D): > 100 µM
- TGI (T47D): > 100 µM
- GI50 (UACC-257): 2.52 µM
- LC50 (UACC-257): > 100 µM
- TGI (UACC-257): > 100 µM
- GI50 (SF-539): 1.77 µM
- LC50 (SF-539): > 100 µM
- TGI (SF-539): 5.58 µM
- GI50 (SNB-75): 2.01 µM
- TGI (SNB-75): > 100 µM
- GI50 (OVCAR-4): > 100 µM
- LC50 (OVCAR-4): > 100 µM
- TGI (OVCAR-4): > 100 µM
- GI50 (RXF 393): 2.34 µM
- TGI (RXF 393): > 100 µM
- CC50 (RXF 393; [2]): > 100 µM
